Reference: ChEMBL document CHEMBL4689842, “EUbOPEN Chemogenomics Library wave 1” (2021)
Several values for one entry are separate records, joined by “and”; a condition that tells them apart may be missing. Equal values may be shown once.

System: Fibroblast
Experiment: Multiplex assay against human fibroblast
Format: toxicity, cell-based
In short: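 Values for tubulin, mitochondrial-mass and membrane-permeability phenotypes are per cents of cells with healthy nuclei. These cells were identified by CellPathfinder machine-learning gating of live cells that had been stained at seeding with Hoechst33342, BioTracker Green Microtubule Cytoskeleton Dye, MitoTracker Red and Annexin V Alexa Fluor 680 and imaged on a CQ1 microscope at 37°C and 5% CO2 after compound addition. The gating first set Hoechst high-intensity objects apart from normal cells, then split normal cells into healthy, pyknosed or fragmented nuclei, and pyknosed cells into mitotic or apoptotic.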

[1] = 12 h, 1 µM, compound concentration 1 uM, replicate 1
[2] = 12 h, 1 µM, compound concentration 1 uM, replicate 2
[3] = 12 h, 10 µM, compound concentration 10 uM, replicate 1
[4] = 12 h, 10 µM, compound concentration 10 uM, replicate 2
[5] = 24 h, 1 µM, compound concentration 1 uM, replicate 1
[6] = 24 h, 1 µM, compound concentration 1 uM, replicate 2
[7] = 24 h, 10 µM, compound concentration 10 uM, replicate 1
[8] = 24 h, 10 µM, compound concentration 10 uM, replicate 2
[9] = 48 h, 10 µM, compound concentration 10 uM, replicate 1
[10] = 48 h, 10 µM, compound concentration 10 uM, replicate 2

NC(=O)Nc1cc(-c2cccc(F)c2)sc1C(=O)N[C@H]1CCCNC1 [AZD-7762]
Population Apoptotic (%) [1]: 69% | Population Fragmented Nuclei (%) [1]: 20% | Population Healthy Nuclei (%) [1]: 62% | Population Hoechst High Intensity Objects (%) [1]: 14% | Population Membrane Permeable-Phenotype (%) [1]: 8% | Population Mitochondria Different-Phenotype (%) [1]: 0% | Population Mitotic Cells (%) [1]: 30% | Population Normal (%) [1]: 85% | Population Pyknosed Nuclei (%) [1]: 17% | Population Tubulin-Different-Phenotype (%) [1]: 1% | Total Cell Count [1]: 226 | Population Apoptotic (%) [2]: 60% | Population Fragmented Nuclei (%) [2]: 42% | Population Healthy Nuclei (%) [2]: 49% | Population Hoechst High Intensity Objects (%) [2]: 29% | Population Membrane Permeable-Phenotype (%) [2]: 16% | Population Mitochondria Different-Phenotype (%) [2]: 3% | Population Mitotic Cells (%) [2]: 40% | Population Normal (%) [2]: 70% | Population Pyknosed Nuclei (%) [2]: 8% | Population Tubulin-Different-Phenotype (%) [2]: 13% | Total Cell Count [2]: 87 | Population Apoptotic (%) [3]: 73% and 68% | Population Fragmented Nuclei (%) [3]: 47% and 34% | Population Healthy Nuclei (%) [3]: 35% and 51% | Population Hoechst High Intensity Objects (%) [3]: 16% and 18% | Population Membrane Permeable-Phenotype (%) [3]: 6% and 7% | Population Mitochondria Different-Phenotype (%) [3]: 3% | Population Mitotic Cells (%) [3]: 26% and 31% | Population Normal (%) [3]: 83% and 81% | Population Pyknosed Nuclei (%) [3]: 17% and 14% | Total Cell Count [3]: 106 and 295 | Population Apoptotic (%) [4]: 46% and 44% | Population Fragmented Nuclei (%) [4]: 22% and 60% | Population Healthy Nuclei (%) [4]: 25% and 27% | Population Membrane Permeable-Phenotype (%) [4]: 21% and 20% | Population Mitotic Cells (%) [4]: 53% and 55% | Population Normal (%) [4]: 94% and 67% | Population Tubulin-Different-Phenotype (%) [4]: 21% and 35% | Total Cell Count [4]: 79 and 110 | Population Apoptotic (%) [5]: 61% | Population Fragmented Nuclei (%) [5]: 25% | Population Healthy Nuclei (%) [5]: 62% | Population Hoechst High Intensity Objects (%) [5]: 14% | Population Membrane Permeable-Phenotype (%) [5]: 11% | Population Mitochondria Different-Phenotype (%) [5]: 1% | Population Mitotic Cells (%) [5]: 38% | Population Normal (%) [5]: 85% | Population Pyknosed Nuclei (%) [5]: 12% | Population Tubulin-Different-Phenotype (%) [5]: 2% | Total Cell Count [5]: 238 | Population Apoptotic (%) [6]: 0% | Population Fragmented Nuclei (%) [6]: 40% | Population Healthy Nuclei (%) [6]: 60% | Population Hoechst High Intensity Objects (%) [6]: 26% | Population Membrane Permeable-Phenotype (%) [6]: 10% | Population Mitochondria Different-Phenotype (%) [6]: 0% | Population Mitotic Cells (%) [6]: 0% | Population Normal (%) [6]: 73% | Population Pyknosed Nuclei (%) [6]: 0% | Population Tubulin-Different-Phenotype (%) [6]: 10% | Total Cell Count [6]: 68 | Population Apoptotic (%) [7]: 37% and 82% | Population Fragmented Nuclei (%) [7]: 47% and 41% | Population Healthy Nuclei (%) [7]: 44% and 47% | Population Hoechst High Intensity Objects (%) [7]: 27% and 14% | Population Mitochondria Different-Phenotype (%) [7]: 4% and 0% | Population Normal (%) [7]: 72% and 85% | Population Pyknosed Nuclei (%) [7]: 8% and 10% | Total Cell Count [7]: 129 and 316 | Population Apoptotic (%) [8]: 57% and 92% | Population Healthy Nuclei (%) [8]: 32% and 16% | Population Hoechst High Intensity Objects (%) [8]: 29% and 20% | Population Membrane Permeable-Phenotype (%) [8]: 100% | Population Normal (%) [8]: 70% and 80% | Population Pyknosed Nuclei (%) [8]: 66% | Total Cell Count [8]: 115 and 75 | Population Apoptotic (%) [9]: 25% | Population Fragmented Nuclei (%) [9]: 59% | Population Healthy Nuclei (%) [9]: 36% | Population Hoechst High Intensity Objects (%) [9]: 31% | Population Membrane Permeable-Phenotype (%) [9]: 17% | Population Mitochondria Different-Phenotype (%) [9]: 4% | Population Mitotic Cells (%) [9]: 75% | Population Normal (%) [9]: 68% | Population Pyknosed Nuclei (%) [9]: 3% | Population Tubulin-Different-Phenotype (%) [9]: 24% | Total Cell Count [9]: 162 | Population Apoptotic (%) [10]: 100% | Population Healthy Nuclei (%) [10]: 37% | Population Hoechst High Intensity Objects (%) [10]: 13% | Population Mitochondria Different-Phenotype (%) [10]: 2% | Population Mitotic Cells (%) [10]: 0% | Population Normal (%) [10]: 86% | Population Pyknosed Nuclei (%) [10]: 2% | Population Tubulin-Different-Phenotype (%) [10]: 14% | Total Cell Count [10]: 126
